Compounds with a hit are over-represented: about 3.8% of the library has one in this group of screens.
KCNQ1 pot = potentiators or activators of KCNQ1 channel, primary screen, cell-based, thallium flux, high-throughput; Potassium voltage-gated channel subfamily KQT member 1 (Homo sapiens), P51787; CHO-K1 KCNQ1, thallium flux FluxOR fluorescence; active compounds read high; B-score at 10 µM; 0.35% of 310,000 active;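 active = fluorescence ratio B-score, a plate-corrected score, at least three library SD, with initial intensity B-score within 5 SD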
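Schedule – 37 °C overnight plating, 90-min dark dye load, 20-min compound pretreatment · System – stable KCNQ1 CHO-K1 line · Probe or stimulus – thallium- and potassium-containing depolarizing buffer · Measured by – kinetic FluxOR fluorescence, 10 s baseline plus 110 s post-stimulus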
Kir21 block = inhibitors of mouse Kir2.1 inward-rectifier potassium channel | Inward rectifier potassium channel 2 (Mus musculus), P35561 | HEK293-Kir2.1, FluxOR thallium flux fluorescence; active compounds read low | B-score at 10 µM | 0.85% of 310,000 active | AID 1672, 2009;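 active = fluorescence ratio B-score at or below minus 3 SD of library scores, with starting-brightness B-score within 2 SD, cut at about -4.2 in these data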;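 note: channel flux triggered by added potassium and thallium sulfate stimulus; B-score of peak minus minimum fluorescence over baseline after thallium stimulus; more negative B-score means stronger Kir2.1 block with less thallium influx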
KCNK9 inh = KCNK9 potassium channel inhibitors, primary screen, HEK293 cells, thallium flux | FluxOR thallium flux fluorescence; active compounds read low | 1.2% of 310,000 active | AID 488922, 2010 | B-score at 10 µM;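 active = ratio B-score over 3 SD below the library mean, with starting fluorescence within 5 SD of its mean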;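 note: negative B-score means less thallium flux so channel inhibition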
hERG protect = hERG rescue from dofetilide block, primary screen, cell-based, CHO-hERG, FluxOR thallium flux, dofetilide IC70; activation (rescue from dofetilide block), less the hit threshold, % at 10 µM; 0.51% of 310,000 active; AID 1511, 2009; dofetilide IC70 present;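 active = activation above the mean of controls blocked by dofetilide plus 5 SD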;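 note: thallium influx through hERG after potassium depolarization seen as dye fluorescence rise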
KCNK3 inh = human KCNK3 channel inhibitors, primary screen, CHO cells, FluxOR thallium flux, B-score. Potassium channel subfamily K member 3 (Homo sapiens), O14649. FluxOR fluorescence; active compounds read low. B-score at 10 µM. 0.84% of 340,000 active. AID 602410, 2012;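 active = B-score under library mean minus 4 SD, starting fluorescence ratio at most library mean plus 5 SD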;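 note: more negative B-score means stronger inhibition of thallium flux through KCNK3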
Target sequence (O14649 whole entry, looked up): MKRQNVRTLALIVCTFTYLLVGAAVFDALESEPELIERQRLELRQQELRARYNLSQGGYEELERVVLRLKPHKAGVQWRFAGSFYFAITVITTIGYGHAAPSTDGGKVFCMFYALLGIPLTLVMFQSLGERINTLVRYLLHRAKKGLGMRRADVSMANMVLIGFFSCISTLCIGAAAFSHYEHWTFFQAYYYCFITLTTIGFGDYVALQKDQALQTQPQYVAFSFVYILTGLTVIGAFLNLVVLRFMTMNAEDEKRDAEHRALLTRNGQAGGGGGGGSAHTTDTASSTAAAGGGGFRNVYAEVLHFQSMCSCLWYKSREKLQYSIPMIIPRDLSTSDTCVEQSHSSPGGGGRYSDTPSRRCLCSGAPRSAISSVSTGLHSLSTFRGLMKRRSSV
KCNQ1 inh = inhibitors of human KCNQ1 channel, primary screen, cell-based, thallium flux, high-throughput | B-score at 10 µM | 1.3% of 310,000 active | CHO-K1 KCNQ1, FluxOR thallium flux fluorescence; active compounds read high | Potassium voltage-gated channel subfamily KQT member 1 (Homo sapiens), P51787;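 active = compounds whose thallium flux B-score, printed positive for inhibition, exceeds three library SD while starting fluorescence stays within three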;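 note: channel opened by potassium depolarization with thallium stimulus after 20 min compound exposure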
The depositor's hits bear a star; i = inactive; · = no result shown.

SMILES | KCNQ1 pot | Kir21 block | KCNK9 inh | hERG protect | KCNK3 inh | KCNQ1 inh
C/C(=N\NC(=O)c1ccc(O)cc1)c1ccc2c(c1)Nc1ccccc1S2 | i | 0.74 | i | -15.7 | i | 6*
O=C(Cn1nnc(-c2cccc(C(F)(F)F)c2)n1)N1CCCCCC1 | i | -0.59 | i | 5.1* | i | i
CN(C)C(=O)CNC(=O)C1CCCCC1 | i | 0.13 | i | -4.9 | i | i
CCOc1ccc(/C(CCC(=O)O)=N/NC(=O)c2cccc(S(=O)(=O)Nc3ccccc3OC)c2)cc1 | · | · | · | · | i | ·
COc1ccccc1N1CCN(C(=O)c2cc(-c3ccc(F)cc3)[nH]c2C)CC1 | i | -0.69 | i | -3.1 | i | i
N#CCCn1c(SCC(=O)c2c[nH]c3ccccc23)nc2ccccc21 | i | 0.58 | i | -6.8 | i | i
COc1nc(-c2ccc(Cl)cc2)nnc1C | i | 0.6 | i | -1.4 | i | i
CN1/C(=C\C=O)C(C)(C)c2ccccc21 | i | -0.14 | i | -3.4 | i | i
CCOC(=O)/C=C1\SCC(=O)N1CC(=O)NC(c1ccccc1)c1ccccc1 | i | 1.5 | i | -3.1 | i | i
O=C(NNC1CC(=O)N(c2ccc(Cl)cc2)C1=O)c1ccccc1Cl (stereo not drawn) | i | 1.21 | i | -10.3 | i | i
CCOC(=O)c1c(C)oc2c(F)c(F)c(F)c(F)c2c1=O | i | 1.93 | i | -23.0 | i | 7*
CCc1ccc(N2C(=O)C(Cl)=C(N3CCOCC3)C2=O)cc1 | i | -0.83 | i | -7.6 | i | i
COc1cccc(Nc2nnc(SCc3cc([N+](=O)[O-])cc4c3OCOC4)s2)c1 | i | -1.62 | i | -14.1 | i | i
CC1Cc2ccccc2N1CC(=O)Nc1ccc2c(c1)OCO2 (stereo not drawn) | i | -1.89 | i | -7.8 | i | i
Cn1c(-c2cccc(Br)c2)cnc1NCc1ccccc1O | i | -6.21* | i | -13.9 | i | i
N#Cc1ccsc1NC(=O)CN1CCN(c2ccccc2)CC1 | i | -0.17 | i | 8.6* | i | i
CNC(=O)c1nnsc1S(=O)(=O)c1ccc(Cl)cc1 | i | -8.65* | i | -15.3 | i | i
COc1ccc(C(C)=O)cc1COc1cccc2c1OC(C)(C)C2 | i | -5.01* | i | -9.8 | i | i
O=C1C(=C(I)I)c2ccccc2-c2ccccc21 | · | · | · | · | -9.41* | ·
CCN(CC)C(C(=O)Nc1ccc2c(c1)OCO2)c1ccccc1 (stereo not drawn) | i | -3.29 | i | -10.5 | i | i
COc1ccc(C(=O)N/N=C(/C)c2cccc(NC(=O)c3ccccc3F)c2)cc1 | i | -0.76 | i | -11.1 | i | i
O=[N+]([O-])c1ccccc1/C=N/N1CCN(c2ccc(Cl)cc2)CC1 | i | 2.25 | -7.66* | -8.4 | i | i
CCOC(=O)c1c(NC(=O)CSc2nnc(-c3ccccc3)o2)sc(C(C)=O)c1C | i | -0.02 | i | -8.3 | i | i
c1cc2c(cc1C1CCCCC1)c1c3n2CCCNC3CCC1 (stereo not drawn) | i | -4.32* | i | -29.8 | i | i
CCc1cc2cc(C)cc(C)c2[nH]c1=S | i | -0.01 | i | 9.1* | i | i
SMILES | KCNQ1 pot | Kir21 block | KCNK9 inh | hERG protect | KCNK3 inh | KCNQ1 inh
Cc1cccc(CCNC(=O)c2cccc3c2C(=O)N(C2CCCCC2)C3)c1 | i | 0.03 | i | -16.1 | i | i
C[C@H](NC(=O)OC(C)(C)C)C(=O)N/N=C/c1cccc2nccnc12 | i | 0.34 | i | -3.4 | i | i
CCCCc1ccc(/C=C2\C(=O)c3ccccc3C(O)=C2C(=O)OCC)cc1 | 9* | -0.62 | i | -11.1 | · | i
COc1ccccc1N1CCN(C(=S)Nc2ccc3nc(N4CCOCC4)cc(C)c3c2)CC1 | i | -0.81 | i | -10.3 | i | i
NCCNc1ccc(C(=O)N2c3ccccc3Sc3ccccc32)cc1[N+](=O)[O-] | i | -4.94* | i | -30.5 | i | 8*
Clc1cnc(N/N=C/c2cccs2)c(Cl)c1 | i | -0.54 | i | -13.1 | i | 6*
CCC1Oc2ccccc2N(CC(=O)NCCN2C(C)CCCC2C)C1=O (stereo not drawn) | i | 1.46 | i | 7.2* | i | i
O=C(Nc1cnn(C23CC4CC(CC(C4)C2)C3)c1)c1cnn2c(C(F)(F)F)cc(-c3ccco3)nc12 | i | -0.25 | i | -26.4 | i | 11*
Cc1ccc(/C=C2/NC(=O)[C@H](C)NC2=O)cc1 | i | 1.56 | i | -0.7 | i | i
CC(=O)OCCn1c2nc(=O)[nH]c(=O)c-2nc2cc(C)c(C)cc21 | i | -20.8 | i | -45.5 | i | 37*
Cc1cc(C)cc(NC(=S)NCC2CCN(C(C)c3ccccc3)C2)c1 (stereo not drawn) | i | -4.89* | i | -16.9 | i | i
CC(=O)Nc1ccc(OC(=O)c2ccco2)cc1 | i | -0.61 | i | -2.7 | i | i
c1ccc2c(c1)Sc1ccccc1-n1cnnc1-2 | i | -0.95 | i | -4.1 | i | i
COC(C[C@H](O)[C@H](C)[C@H](O)COCc1ccccc1)OC | i | -1.03 | i | -5.5 | i | i
OC(COCc1ccccc1)CN1CCc2ccccc2C1 (stereo not drawn) | i | 0.7 | i | -2.0 | i | i
Oc1cccc(/C=N/N(Cc2ccccc2)c2ccccc2)c1 | i | -0.42 | -7.19* | -15.3 | i | 6*
Cc1ccc(S(=O)(=O)Oc2ccccc2/C=C2/SC(=O)NC2=O)cc1 | i | -2.02 | i | -10.9 | i | 9*
O=C(OCC(=O)N1CCc2ccccc2C1)c1ccc(N2CCOCC2)c([N+](=O)[O-])c1 | i | 1.33 | i | -8.8 | i | i
O=S(=O)(c1ccc(Cl)cc1)N1CCN=C1SCc1cccc(Cl)c1 | i | -3.94 | i | -7.1 | i | i
Oc1ccccc1Nc1nc(NCC2CCCO2)c2ccccc2n1 (stereo not drawn) | i | -11.5* | i | -14.1 | i | i

Screening data as filed in PubChem BioAssay.
